# In ChEMBL document CHEMBL2057102, “Aminothienopyridazine inhibitors of tau aggregation: evaluation of structure-activity relationship leads to selection of candidates with desirable in vivo properties” (Bioorg Med Chem, 2012):
# Columns and labels:
# Mus musculus [1] = experiment: Toxicity in B6C3F1 mouse assessed as change in brain weight at 50 mg/kg, po administered in water qd for 1 month; format: organism-based; design: dose 50 mg/kg, route oral; settings: in vivo
# How it was run: (§1)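 Female B6C3F1 mice, 2 months old (n = 5 per group), dosed for 1 month via drinking water containing 3% PEG400 and 0.5% methylcellulose. Dose equivalent 50 mg/kg/day, assuming about 5 ml water per mouse per day. Vehicle controls were included and water intake was monitored. At the end, body weight was taken, then perfusion, organ weights (heart, liver, kidney, spleen, brain) and complete blood counts.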
# [2] = Half life in B6C3F1 mouse plasma at 5 mg/kg, ip after 16 hrs; format: ADME, organism-based; design: dose 5 mg/kg, route intraperitoneal
# How it was run: (§2)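 Mice given 5 mg/kg i.p. (n = 3 per time point) and sacrificed at times from 0.5 to 16 h after dosing. Perfused brain hemispheres were homogenized in 10 mM ammonium acetate pH 5.7 (50% w/v). Plasma came from EDTA blood. Samples were extracted with acetonitrile and quantified by LC-MS/MS (MRM, positive ESI) against matrix standard curves by linear regression.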
# Brain [3] = experiment: Clearance in B6C3F1 mouse brain at 5 mg/kg, ip after 16 hrs; format: ADME, organism-based; design: dose 5 mg/kg, route intraperitoneal; settings: in vivo; how it was run: as §2
# [4] = Oral bioavailability in B6C3F1 mouse at 10 mg/kg at 1 hr; format: ADME, organism-based; settings: in vivo
# [5] = Plasma concentration in B6C3F1 mouse at 5 mg/kg, ip at 1 hr; format: ADME, organism-based; design: dose 5 mg/kg, route intraperitoneal
# How it was run: (§3)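 Single i.p. dose of 5 mg/kg, sacrifice 1 h later. Perfused brain hemispheres were homogenized in 10 mM ammonium acetate pH 5.7 (50% w/v). EDTA plasma was taken. Brain homogenate or plasma was extracted with acetonitrile and analysed by LC-MS/MS (MRM) against matrix standard curves. Brain-to-plasma ratio was taken from total levels.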
# [6] = AUC (0.5 to 16 hrs) in B6C3F1 mouse plasma at 5 mg/kg, ip; format: ADME, organism-based; design: time 0.5-16 hr, dose 5 mg/kg, route intraperitoneal; how it was run: as §2
# Mus musculus [7] = experiment: Toxicity in B6C3F1 mouse assessed as adverse effects up to 100 mg/kg, po; format: organism-based; design: dose 100 mg/kg, route oral; settings: in vivo
# Mus musculus [8] = experiment: Toxicity in B6C3F1 mouse assessed as change in lymphocyte count at 50 mg/kg, po administered in water qd for 1 month; format: organism-based; design: dose 50 mg/kg, route oral; settings: in vivo; how it was run: as §1
# [9] = Ratio of unbound fraction in brain to plasma in B6C3F1 mouse at 5 mg/kg, ip after 16 hrs; format: ADME, organism-based; design: dose 5 mg/kg, route intraperitoneal; settings: in vivo; how it was run: as §2
# Plasma [10] = experiment: Volume of distribution in B6C3F1 mouse plasma at 5 mg/kg, ip after 16 hrs; format: ADME, organism-based; design: dose 5 mg/kg, route intraperitoneal; settings: in vivo; how it was run: as §2
# [11] = Drug uptake in B6C3F1 mouse brain at 50 mg/kg, po administered qd in drinking water for 3 days; format: ADME, organism-based; design: dose 50 mg/kg, route oral; settings: read-out: Drug uptake
# How it was run: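 Brain levels were measured after 3 days. Perfused brain hemispheres were homogenized in 10 mM ammonium acetate, pH 5.7 (50% w/v), extracted with acetonitrile, and analysed by LC-MS/MS (MRM) against brain-homogenate standard curves. Free level was calculated from the equilibrium-dialysis brain unbound fraction.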
# [12] = Clearance in B6C3F1 mouse plasma at 5 mg/kg, ip after 16 hrs; format: ADME, organism-based; design: dose 5 mg/kg, route intraperitoneal; how it was run: as §2
# Mus musculus [13] = experiment: Toxicity in B6C3F1 mouse assessed as adverse event at 50 mg/kg, po administered in water qd for 1 month; format: organism-based; design: dose 50 mg/kg, route oral; settings: in vivo; how it was run: as §1
# Brain [14] = experiment: Free AUC (0.5 to 16 hrs) in B6C3F1 mouse brain at 5 mg/kg, ip; format: ADME, organism-based; design: dose 5 mg/kg, route intraperitoneal; settings: in vivo; how it was run: as §2
# Brain [15] = experiment: Fraction unbound in mouse brain homogenate at 1 uM after 5 hrs by equilibrium dialysis; format: ADME, tissue-based
# How it was run: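 Rapid equilibrium dialysis. Compound at 1 μM in mouse plasma or brain homogenate, each diluted threefold with 100 mM sodium phosphate pH 7.4. Triplicate samples dialysed against the same buffer for 5 h at 37 °C with shaking. Both sides were matrix-matched, extracted with acetonitrile and run by LC-MS/MS. fu is buffer response over sample response; brain fu was corrected for tissue dilution.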
# Mus musculus [16] = experiment: Toxicity in B6C3F1 mouse assessed as change in RBC count at 50 mg/kg, po administered in water qd for 1 month; format: organism-based; design: dose 50 mg/kg, route oral; settings: in vivo; how it was run: as §1
# Mus musculus [17] = experiment: Ratio of drug level in brain to plasma in B6C3F1 mouse at 5 mg/kg, ip after 1 hr
# [18] = AUC (0.5 to 16 hrs) in B6C3F1 mouse brain at 5 mg/kg, ip; format: ADME, organism-based; design: time 0.5-16 hr, dose 5 mg/kg, route intraperitoneal; how it was run: as §2
# Mus musculus [19] = experiment: Toxicity in B6C3F1 mouse assessed as body weight loss at 50 mg/kg, po administered in water qd for 1 month relative to control; format: organism-based; design: dose 50 mg/kg, route oral; settings: in vivo; how it was run: as §1
# Mus musculus [20] = experiment: Toxicity in B6C3F1 mouse assessed as change in liver weight at 50 mg/kg, po administered in water qd for 1 month; format: organism-based; design: dose 50 mg/kg, route oral; settings: in vivo; how it was run: as §1
# [21] = Ratio of drug level in brain to plasma in B6C3F1 mouse at 5 mg/kg, ip after 16 hrs; format: ADME, organism-based; design: dose 5 mg/kg, route intraperitoneal; settings: read-out: BPR; how it was run: as §2
# Mus musculus [22] = experiment: Toxicity in B6C3F1 mouse assessed as change in heart weight at 50 mg/kg, po administered in water qd for 1 month; format: organism-based; design: dose 50 mg/kg, route oral; settings: in vivo; how it was run: as §1
# Mus musculus [23] = experiment: Toxicity in B6C3F1 mouse assessed as adverse effects at 50 mg/kg, po administered qd for 1 month; format: organism-based; design: dose 50 mg/kg, route oral; settings: in vivo; how it was run: as §1
# Plasma [24] = experiment: Free AUC (0.5 to 16 hrs) in B6C3F1 mouse plasma at 5 mg/kg, ip; format: ADME, organism-based; design: dose 5 mg/kg, route intraperitoneal; settings: in vivo; how it was run: as §2
# [25] = Drug uptake in B6C3F1 mouse brain at 5 mg/kg, ip after 1 hr; format: ADME, organism-based; design: dose 5 mg/kg, route intraperitoneal; settings: B6C3F1, mouse, brain, read-out: Drug uptake; how it was run: as §3
# Homo sapiens [26] = organism: Homo sapiens; experiment: Inhibition of heparin-induced tau K18PL mutant aggregation assessed as soluble tau fragment level at 50 uM after 5 days by SDS-PAGE analysis
# How it was run: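 Secondary centrifugation assay. Heparin-induced K18 P301L tau fibrillization mixtures with compound at 50 μM were centrifuged. Soluble and insoluble fractions were analysed by SDS-PAGE to give the percentage of tau remaining soluble.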
# [27] = Plasma concentration in B6C3F1 mouse at 10 mg/kg, po at 1 hr; format: ADME, organism-based; design: dose 10 mg/kg, route oral
# Mus musculus [28] = experiment: Toxicity in B6C3F1 mouse assessed as change in spleen weight at 50 mg/kg, po administered in water qd for 1 month; format: organism-based; design: dose 50 mg/kg, route oral; settings: in vivo; how it was run: as §1
# [29] = Drug uptake in B6C3F1 mouse plasma at 5 mg/kg, ip after 1 hr; format: ADME, organism-based; design: dose 5 mg/kg, route intraperitoneal; settings: B6C3F1, mouse, plasma; how it was run: as §3
# Mus musculus [30] = experiment: Toxicity in B6C3F1 mouse assessed as change in neutrophil count at 50 mg/kg, po administered in water qd for 1 month; format: organism-based; design: dose 50 mg/kg, route oral; settings: in vivo; how it was run: as §1
# Mus musculus [31] = experiment: Toxicity in B6C3F1 mouse assessed as change in kidney weight at 50 mg/kg, po administered in water qd for 1 month; format: organism-based; design: dose 50 mg/kg, route oral; settings: in vivo; how it was run: as §1
# [32] = Inhibition of heparin-induced alexa red-labelled tau K18PL mutant aggregation after 6 hrs by thioflavin-T fluorescence assay; design: species or system Homo sapiens
# How it was run: (§4)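 Heparin-induced fibrillization of tau K18 fragment (residues 244–369) carrying P301L, with tau at 20 μM in sodium acetate buffer. Fibril formation was read by thioflavin-T fluorescence. IC50 came from sigmoidal fitting of concentration-response data, each concentration in triplicate. Values are from a single fit, or the mean of 2 or more analyses where marked.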
# Mus musculus [33] = experiment: Toxicity in B6C3F1 mouse assessed as mild and transient lethargy at 100 mg/kg, po; format: organism-based; design: dose 100 mg/kg, route oral; settings: in vivo
# Homo sapiens [34] = organism: Homo sapiens; experiment: Inhibition of heparin-induced alexa red-labelled tau K18PL mutant aggregation after 6 hrs by thioflavin-T fluorescence assay relative to control; how it was run: as §4
# Mus musculus [35] = experiment: Toxicity in B6C3F1 mouse assessed as change in WBC count at 50 mg/kg, po administered in water qd for 1 month; format: organism-based; design: dose 50 mg/kg, route oral; settings: in vivo; how it was run: as §1
structure (smiles),measurement,setting,value
Nc1scc2c(C(=O)NC3CC3)nn(-c3ccc(F)cc3)c(=O)c12,Activity,Mus musculus [1],Non-toxic
same,half-life,[2],2.2 h
same,CL,Brain [3],50 mL/h
same,bioavailability,[4],60%
same,concentration at 1 h,[5],610 ng/mL
same,AUC(0-t),[6],2350 ng·h/mL
same,Activity,Mus musculus [7],Non-toxic
same,Activity,Mus musculus [8],Non-toxic
same,BPR,[9],1.2
same,Vd,Plasma [10],246 mL
same,concentration at 72 h,[11],139 nM
same,CL/F,[12],1.31 mL/min
same,Activity,Mus musculus [13],Non-toxic
same,fAUC,Brain [14],195 ng·h/mL
same,Fu,Brain [15],4.3%
same,Activity,Mus musculus [16],Non-toxic
same,BPR,Mus musculus [17],1.09
same,AUC(0-t),[18],4510 ng·h/mL
same,Activity,Mus musculus [19],Non-toxic
same,Activity,Mus musculus [20],Non-toxic
same,Kp at 16 h,[21],1.9
same,Activity,Mus musculus [22],Non-toxic
same,Activity,Mus musculus [23],Non-toxic
same,fAUC,Plasma [24],162 ng·h/mL
same,concentration at 1 h,[25],670 ng/g
same,inhibition,Homo sapiens [26],78%
same,concentration at 1 h,[27],832 ng/mL
same,Activity,Mus musculus [28],Non-toxic
same,concentration at 1 h,[29],610 ng/mL
same,Activity,Mus musculus [30],Non-toxic
same,Activity,Mus musculus [31],Non-toxic
same,IC50,[32],2500 nM
same,Activity,Mus musculus [33],Toxic
same,Imax,Homo sapiens [34],88%
same,Activity,Mus musculus [35],Non-toxic
